Where only a bound is given, the exact number is not on record here.

Assay type in all cases: ADME, organism-based
Series [1] relates to Plasma. Put plainly: Drug level in healthy human plasma treated with [14C]lapatinib at 250 mg, po administered as single dose by LC-MS/MS method. As to conditions: in vivo. An outline of the steps:
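Healthy volunteers (n=6) received a single 250 mg oral aqueous suspension of unlabeled plus [14C]-drug (89.1 μCi), fasted 10 h predose to ~4 h postdose. Samples were collected for 168 h. Plasma was extracted from 25 µl by protein precipitation with an isotope-labeled internal standard and quantified by validated LC/MS/MS over 5 to 5000 ng/ml. Medians were reported.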

A short description of series [2]: Drug level in healthy human feces treated with [14C]lapatinib at 250 mg, po administered as single dose by LC-MS/MS method. As to conditions: in vivo.
A short description of series [3]: Drug recovery in healthy human urine at 250 mg, po administered as single dose after 0 to 168 hrs. As to conditions: read-out: Drug recovery. An outline of the steps:
(§1)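 Six healthy subjects (3 male, 3 female) received a single 250 mg oral [14C] suspension. Urine was collected in intervals and faeces were collected up to 168 h postdose. Faeces were homogenized as a water slurry and triplicate ~0.2 g aliquots combusted. Urine and plasma were counted directly by LSC with quench and background correction. Results are reported as median % of dose.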

Series [4] can be described thus: Total drug recovery in healthy female human at 250 mg, po administered as single dose. As to conditions: in vivo, read-out: Drug recovery. The method, boiled down:
as §1

A short description of series [5]: Drug level in healthy human feces at 250 mg, po administered as single dose by LC-MS/MS method. As to conditions: read-out: Drug uptake.
A short description of series [6]: Drug recovery in healthy human urine at 250 mg, po administered as single dose. As to conditions: read-out: Drug recovery. An outline of the steps: as §1
The nature of series [7]: Drug recovery in healthy male human feces at 250 mg, po administered as single dose. As to conditions: read-out: Drug recovery. An outline of the steps: as §1
Series [8] is described as follows: Total drug recovery in healthy male human at 250 mg, po administered as single dose. As to conditions: in vivo, read-out: Drug recovery. An outline of the steps:
as §1

A short description of series [9]: Drug recovery in healthy female human urine at 250 mg, po administered as single dose. As to conditions: read-out: Drug recovery. An outline of the steps:
as §1

Series [10] is described as follows: Drug recovery in healthy human urine at 250 mg, po administered as single dose after 0 to 24 hrs. As to conditions: read-out: Drug recovery. An outline of the steps:
as §1

A short description of series [11]: Drug recovery in healthy human urine at 250 mg, po administered as single dose after 0 to 96 hrs. As to conditions: read-out: Drug recovery. The method, boiled down:
as §1

For series [12], the system named is Plasma. Nature of the series: Drug metabolism in healthy human plasma assessed as 2-chloro-4-(6-(5-((2-(methylsulfonyl)ethylamino)methyl)furan-2-yl)quinazolin-4-ylamino)phenol formation at 250 mg, po administered as single dose by LC-MS/MS method. As to conditions: in vivo. The method, boiled down:
(§2)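 Pooled plasma from subjects given a single 250 mg oral [14C] suspension was extracted (>90% recovery) and run on a C18 HPLC column at 45 °C. Positive-ion ESI single-quadrupole LC/MS used full scan m/z 100 to 900, with UV at 277 nm. Faeces were extracted with ethanol:acetonitrile:sample (3:3:1) for radio-HPLC profiling with off-line LSC fractions and nanoelectrospray MS.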

Series [13] is described as follows: Drug recovery in healthy human feces at 250 mg, po administered as single dose after 0 to 120 hrs. As to conditions: read-out: Drug recovery. The method, boiled down:
as §1

Series [14] deals with Plasma. Nature of the series: Drug metabolism in healthy human plasma assessed as N-((5-(4-(3-chloro-4-(3-fluorobenzyloxy)phenylamino)quinazolin-6-yl)furan-2-yl)methylene)-2-(methylsulfonyl)ethanamine oxide formation at 250 mg, po administered as single dose by LC-MS/MS method. As to conditions: in vivo. The method, boiled down:
as §2

Series [15] can be described thus: Drug recovery in healthy human urine at 250 mg, po administered as single dose after 0 to 144 hrs. As to conditions: read-out: Drug recovery. The method, boiled down:
as §1

Series [16] deals with Plasma. Nature of the series: Drug metabolism in healthy human plasma assessed as 4-(3-chloro-4-hydroxyphenylamino)-6-(5-((2-(methylsulfonyl)ethylamino)methyl)furan-2-yl)quinazolin-2-ol formation at 250 mg, po administered as single dose by LC-MS/MS method. As to conditions: in vivo. The method, boiled down: as §2
In series [17] the test system is Plasma. Nature of the series: Drug metabolism in healthy human plasma assessed as N-(3-chloro-4-(3-fluorobenzyloxy)phenyl)-6-(5-((hydroxy(2-(methylsulfonyl)ethyl)amino)methyl)furan-2-yl)quinazolin-4-amine formation at 250 mg, po administered as single dose by LC-MS/MS method. As to conditions: in vivo. An outline of the steps: as §2
Series [18] in a line: Drug recovery in healthy male human urine at 250 mg, po administered as single dose. As to conditions: read-out: Drug recovery. An outline of the steps: as §1
The test system of a further series is Homo sapiens. Put plainly: Total drug recovery in healthy human at 250 mg, po administered as single dose after 0 to 168 hrs. As to conditions: in vivo. The method, boiled down: as §1
Series [19] in a line: Drug recovery in healthy human feces at 250 mg, po administered as single dose after 0 to 72 hrs. As to conditions: read-out: Drug recovery. An outline of the steps: as §1
Series [20] can be described thus: Drug recovery in healthy human feces at 250 mg, po administered as single dose after 0 to 144 hrs. As to conditions: read-out: Drug recovery. An outline of the steps:
as §1

Series [21] is described as follows: Drug metabolism in healthy human feces assessed as 6-(5-(aminomethyl)furan-2-yl)-N-(3-chloro-4-(3-fluorobenzyloxy)phenyl)quinazolin-4-amine formation at 250 mg, po administered as single dose by LC-MS/MS method. As to conditions: in vivo. An outline of the steps:
as §2

For series [22], the system named is Plasma. Put plainly: Drug metabolism in healthy human plasma assessed as 5-(4-(3-chloro-4-(3-fluorobenzyloxy)phenylamino)quinazolin-6-yl)furan-2-carbaldehyde formation at 250 mg, po administered as single dose by LC-MS/MS method. As to conditions: in vivo. The method, boiled down:
as §2

Series [23] is described as follows: Drug recovery in healthy human urine at 250 mg, po administered as single dose after 0 to 120 hrs. As to conditions: read-out: Drug recovery. An outline of the steps:
as §1

Series [24] in a line: Total drug recovery in healthy human at 250 mg, po administered as single dose. As to conditions: in vivo, read-out: Drug recovery. The method, boiled down: as §1
The subject of series [25] is Plasma. Nature of the series: Drug metabolism in healthy human plasma assessed as (Z)-5-(4-(3-chloro-4-(3-fluorobenzyloxy)phenylamino)quinazolin-6-yl)furan-2-carbaldehyde oxime formation at 250 mg, po administered as single dose by LC-MS/MS method. As to conditions: in vivo. The method, boiled down:
as §2

Series [26] can be described thus: Drug recovery in healthy human feces at 250 mg, po administered as single dose after 0 to 48 hrs. As to conditions: read-out: Drug recovery. The method, boiled down: as §1
For series [27], the system named is Plasma. Put plainly: Drug metabolism in healthy human plasma assessed as (E)-5-(4-(3-chloro-4-(3-fluorobenzyloxy)phenylamino)quinazolin-6-yl)furan-2-carbaldehyde oxime formation at 250 mg, po administered as single dose by LC-MS/MS method. As to conditions: in vivo. An outline of the steps: as §2
Series [28] has as its system Plasma. Put plainly: Drug metabolism in healthy human plasma assessed as 1-(5-(4-(3-chloro-4-(3-fluorobenzyloxy)phenylamino)quinazolin-6-yl)furan-2-yl)-N-(2-(methylsulfonyl)ethylidene)methanamine oxide formation at 250 mg, po administered as single dose by LC-MS/MS method. As to conditions: in vivo. The method, boiled down:
as §2

Series [29] can be described thus: Drug recovery in healthy human urine at 250 mg, po administered as single dose after 0 to 48 hrs. As to conditions: read-out: Drug recovery. An outline of the steps: as §1
Series [30] relates to Plasma. Nature of the series: Drug recovery in healthy human plasma at 250 mg, po administered as single dose. As to conditions: in vivo.
The nature of series [31]: Drug recovery in healthy human feces at 250 mg, po administered as single dose after 0 to 24 hrs. As to conditions: read-out: Drug recovery. An outline of the steps:
as §1

Series [32] is described as follows: Drug recovery in healthy human urine at 250 mg, po administered as single dose after 0 to 72 hrs. As to conditions: read-out: Drug recovery. The method, boiled down:
as §1

The nature of series [33]: Drug recovery in healthy human feces at 250 mg, po administered as single dose after 0 to 168 hrs. As to conditions: read-out: Drug recovery. An outline of the steps: as §1
Series [34] has as its system Plasma. Nature of the series: Drug metabolism in healthy human plasma assessed as 5-(4-(3-chloro-4-(3-fluorobenzyloxy)phenylamino)quinazolin-6-yl)furan-2-carboxylic acid formation at 250 mg, po administered as single dose by LC-MS/MS method. As to conditions: in vivo. An outline of the steps: as §2
Series [35] is described as follows: Drug recovery in healthy female human feces at 250 mg, po administered as single dose. As to conditions: read-out: Drug recovery. An outline of the steps: as §1
A short description of series [36]: Drug recovery in healthy human feces at 250 mg, po administered as single dose after 0 to 96 hrs. As to conditions: read-out: Drug recovery. An outline of the steps: as §1

Take `O=C(O)c1ccc(-c2ccc3ncnc(Nc4ccc(OCc5cccc(F)c5)c(Cl)c4)c3c2)o1`: the Drug metabolism entry in the series with Plasma [1] is “metabolite_detected”. Further, in series [2], the Drug uptake is listed as 14%.

As for `CS(=O)(=O)CC[n+]1cc([O-])ccc1-c1ccc2ncnc(Nc3ccc(OCc4cccc(F)c4)c(Cl)c3)c2c1`, in series [2], the Drug metabolism entry is on record as “metabolite_detected”.

With `CS(=O)(=O)CCNCc1ccc(-c2ccc3ncn[14c](Nc4ccc(OCc5cccc(F)c5)c(Cl)c4)c3c2)o1.Cc1ccc(S(=O)(=O)O)cc1.O`, the dose excreted in series [3] turned out to be 1.16%; in series [4] it was 91.5%; in series [5], 27%; in series [6] it was 1.15%; in [7] it was 93.6%; in series [8], 94.6%. Besides, the dose excreted was determined as 1.3% in series [9]; 1.01% in series [10]; 1.16% in series [11]; 90.8% in series [13]; 1.16% in [15]; 1% in [18]. Moreover, the dose excreted in [19] worked out at 74.9%; in [20], 91.4%; in series [23] it was 1.16%; in series [24] it was 93%; in series [26], 45.3%; in series [29], 1.16%. The dose excreted was 10.5% in series [31]; 1.16% in [32]; 91.8% in series [33]; 89.9% in [35]; 78.4% in series [36]. The Drug metabolism result is given as “metabolite_not_detected” with Plasma [12]; “metabolite_detected” in the series on Plasma [14]; “metabolite_not_detected” in the series with Plasma [16]; “metabolite_detected” with Plasma [17]; “metabolite_detected” in series [21]; “metabolite_detected” in the series on Plasma [22]. Also, the Drug metabolism entry in the series on Plasma [25], with Plasma [27], in the series on Plasma [28] and in the series on Plasma [34] was “metabolite_detected” each time. Also, the Drug recovery is 93.1% in the series with Homo sapiens and over 90% with Plasma [30].

In turn, `CS(=O)(=O)CCNCc1ccc(-c2ccc3ncnc(Nc4ccc(O)c(Cl)c4)c3c2)o1` showed a Drug uptake in series [2] of 3.9%.

With `Oc1ccc(-c2ccc3ncnc(Nc4ccc(OCc5cccc(F)c5)c(Cl)c4)c3c2)nc1`, the Drug uptake in series [2] was found to be 6.3%.

`CS(=O)(=O)CCN(O)Cc1ccc(-c2ccc3ncnc(Nc4ccc(OCc5cccc(F)c5)c(Cl)c4)c3c2)o1`: the Drug metabolism result in the series with Plasma [1] was “metabolite_detected”.

In the case of `O/N=C/c1ccc(-c2ccc3ncnc(Nc4ccc(OCc5cccc(F)c5)c(Cl)c4)c3c2)o1`, the Drug metabolism entry with Plasma [1] was “metabolite_detected”.

In series [2], `CS(=O)(=O)CCNCc1ccc(-c2ccc3nc(O)nc(Nc4ccc(O)c(Cl)c4)c3c2)o1` displayed a Drug uptake of 3.3%.

`NCc1ccc(-c2ccc3ncnc(Nc4ccc(OCc5cccc(F)c5)c(Cl)c4)c3c2)o1`: the Drug metabolism entry in series [2] is reported as “metabolite_detected”.

For the molecule `CS(=O)(=O)CC/[N+]([O-])=C/c1ccc(-c2ccc3ncnc(Nc4ccc(OCc5cccc(F)c5)c(Cl)c4)c3c2)o1`, in the series with Plasma [1], the Drug metabolism entry is given as “metabolite_detected”.

Regarding `CS(=O)(=O)C/C=[N+](/[O-])Cc1ccc(-c2ccc3ncnc(Nc4ccc(OCc5cccc(F)c5)c(Cl)c4)c3c2)o1`, in the series on Plasma [1], the Drug metabolism entry is reported as “metabolite_detected”.

Take `O/N=C\c1ccc(-c2ccc3ncnc(Nc4ccc(OCc5cccc(F)c5)c(Cl)c4)c3c2)o1`: the Drug metabolism entry with Plasma [1] was “metabolite_detected”.

For the molecule `O=Cc1ccc(-c2ccc3ncnc(Nc4ccc(OCc5cccc(F)c5)c(Cl)c4)c3c2)o1`, the Drug metabolism result with Plasma [1] was “metabolite_detected”.

The values are drawn from ChEMBL document CHEMBL3526055, “Human metabolism of lapatinib, a dual kinase inhibitor: implications for hepatotoxicity” (Drug Metab Dispos, 2012).
